# Assay results published in ChEMBL document CHEMBL5247575 (J Med Chem, 2018).
# Tests used:
# [1] = tested on: Bacteria; assay: Inhibition of bacteria KPC-2 assessed as second order rate constant K2/K using nitrocefin as substrate
# Summary of the method: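 Steady-state kinetics, 10 mM phosphate-buffered saline pH 7.4. Progress curves recorded with fixed enzyme and nitrocefin and increasing nM inhibitor. Each curve fitted to a time-course equation to give k_obs. k2/K derived from these and corrected for nitrocefin concentration relative to its Km.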
# [2] = tested on: Bacteria; assay: Inhibition of bacteria KPC-2 assessed as half life using nitrocefin as substrate
# [3] = tested on: Escherichia coli; assay: Antibacterial activity against Escherichia coli DH10B transfected with pBR322-catI-KPC-2 by broth microdilution method; assay type: functional
# [4] = tested on: Escherichia coli; assay: Synergistic antibacterial activity against Escherichia coli DH10B transfected with pBC SK (-) KPC-3 assessed as cefepime MIC at 4 ug/ml by broth microdilution method; assay type: functional; settings: dose 4 µg/ml
# [5] = tested on: Klebsiella pneumoniae; assay: Synergistic antibacterial activity against Klebsiella pneumoniae 977/1916 producing KPC-3 assessed as cefepime MIC at 4 ug/ml by broth microdilution method; assay type: functional; settings: dose 4 µg/ml
# [6] = tested on: Klebsiella pneumoniae; assay: Synergistic antibacterial activity against Klebsiella pneumoniae 1398/2291 producing KPC-3 assessed as cefepime MIC at 4 ug/ml by broth microdilution method; assay type: functional; settings: dose 4 µg/ml
# Summary of the method: (§1)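 Broth microdilution per CLSI guidelines, using custom frozen panels. […] Each partner drug was also tested alone. MICs were run in triplicate and the modal value is reported.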
# [7] = tested on: Klebsiella pneumoniae; assay: Synergistic antibacterial activity against Klebsiella pneumoniae 972/1910 producing KPC-3 assessed as cefepime MIC at 4 ug/ml by broth microdilution method; assay type: functional; settings: dose 4 µg/ml
# [8] = tested on: Pseudomonas aeruginosa; assay: Synergistic antibacterial activity against Pseudomonas aeruginosa 795 assessed as cefepime MIC at 4 ug/ml by broth microdilution method; assay type: functional; settings: dose 4 µg/ml
# [9] = tested on: Acinetobacter baumannii; assay: Synergistic antibacterial activity against Acinetobacter baumannii PR363 producing OXA-23 assessed as cefepime MIC at 4 ug/ml by broth microdilution method; assay type: functional; settings: dose 4 µg/ml
# [10] = tested on: Acinetobacter baumannii; assay: Synergistic antibacterial activity against Acinetobacter baumannii PR440 producing OXA-23/24/40 assessed as cefepime MIC at 4 ug/ml by broth microdilution method; assay type: functional; settings: dose 4 µg/ml
# [11] = tested on: Acinetobacter baumannii; assay: Synergistic antibacterial activity against Acinetobacter baumannii PR448 producing OXA-23 assessed as cefepime MIC at 4 ug/ml by broth microdilution method; assay type: functional; settings: dose 4 µg/ml
# [12] = tested on: Acinetobacter baumannii; assay: Synergistic antibacterial activity against Acinetobacter baumannii PR476 producing OXA-24/40 assessed as cefepime MIC at 4 ug/ml by broth microdilution method; assay type: functional; settings: dose 4 µg/ml
# [13] = tested on: Klebsiella pneumoniae; assay: Synergistic antibacterial activity against Klebsiella pneumoniae 1084/1957 producing KPC-3 assessed as cefepime MIC at 8 ug/ml by broth microdilution method; assay type: functional; settings: dose 8 µg/ml; summary of the method: as §1
# [14] = tested on: Klebsiella pneumoniae; assay: Synergistic antibacterial activity against Klebsiella pneumoniae 1108/1989 producing KPC-3 assessed as cefepime MIC at 8 ug/ml by broth microdilution method; assay type: functional; settings: dose 8 µg/ml; summary of the method: as §1
# [15] = tested on: Klebsiella pneumoniae; assay: Synergistic antibacterial activity against Klebsiella pneumoniae CAV 1636 producing OXA-181 assessed as cefepime MIC at 8 ug/ml by broth microdilution method; assay type: functional; settings: dose 8 µg/ml
# [16] = tested on: Pseudomonas aeruginosa; assay: Synergistic antibacterial activity against Pseudomonas aeruginosa 839 assessed as cefepime MIC at 8 ug/ml by broth microdilution method; assay type: functional; settings: dose 8 µg/ml
# [17] = tested on: Acinetobacter baumannii; assay: Synergistic antibacterial activity against Acinetobacter baumannii PR319 producing OXA-23/24/40 assessed as cefepime MIC at 8 ug/ml by broth microdilution method; assay type: functional; settings: dose 8 µg/ml
# [18] = tested on: Acinetobacter baumannii; assay: Synergistic antibacterial activity against Acinetobacter baumannii PR359 producing OXA-23 assessed as cefepime MIC at 8 ug/ml by broth microdilution method; assay type: functional; settings: dose 8 µg/ml
# [19] = tested on: Acinetobacter baumannii; assay: Synergistic antibacterial activity against Acinetobacter baumannii PR408 producing OXA-24/40 assessed as cefepime MIC at 8 ug/ml by broth microdilution method; assay type: functional; settings: dose 8 µg/ml
# [20] = tested on: Acinetobacter baumannii; assay: Synergistic antibacterial activity against Acinetobacter baumannii PR476 producing OXA-24/40 assessed as cefepime MIC at 8 ug/ml by broth microdilution method; assay type: functional; settings: dose 8 µg/ml
# [21] = tested on: Escherichia coli; assay: Synergistic antibacterial activity against Escherichia coli DH10B assessed as meropenem MIC at 4 ug/ml by broth microdilution method; assay type: functional; settings: dose 4 µg/ml
# [22] = tested on: Escherichia coli; assay: Synergistic antibacterial activity against Escherichia coli DH10B transfected with pBC SK (-) KPC-2 assessed as meropenem MIC at 4 ug/ml by broth microdilution method; assay type: functional; settings: dose 4 µg/ml
# [23] = tested on: Escherichia coli; assay: Synergistic antibacterial activity against Escherichia coli DH10B transfected with pBC SK (-) OXA-48 assessed as meropenem MIC at 4 ug/ml by broth microdilution method; assay type: functional; settings: dose 4 µg/ml; summary of the method: as §1
# [24] = tested on: Klebsiella pneumoniae; assay: Synergistic antibacterial activity against Klebsiella pneumoniae 776/1742 producing KPC-2 assessed as meropenem MIC at 4 ug/ml by broth microdilution method; assay type: functional; settings: dose 4 µg/ml
# [25] = tested on: Klebsiella pneumoniae; assay: Synergistic antibacterial activity against Klebsiella pneumoniae 901/1860 producing KPC-3 assessed as meropenem MIC at 4 ug/ml by broth microdilution method; assay type: functional; settings: dose 4 µg/ml
# [26] = tested on: Klebsiella pneumoniae; assay: Synergistic antibacterial activity against Klebsiella pneumoniae 977/1916 producing KPC-3 assessed as meropenem MIC at 4 ug/ml by broth microdilution method; assay type: functional; settings: dose 4 µg/ml
# [27] = tested on: Klebsiella pneumoniae; assay: Synergistic antibacterial activity against Klebsiella pneumoniae 1354/2241 producing KPC-3 assessed as meropenem MIC at 4 ug/ml by broth microdilution method; assay type: functional; settings: dose 4 µg/ml; summary of the method: as §1
# [28] = tested on: Klebsiella pneumoniae; assay: Synergistic antibacterial activity against Klebsiella pneumoniae 440/1360 producing KPC-2 assessed as meropenem MIC at 4 ug/ml by broth microdilution method; assay type: functional; settings: dose 4 µg/ml; summary of the method: as §1
# [29] = tested on: Klebsiella pneumoniae; assay: Synergistic antibacterial activity against Klebsiella pneumoniae NY BS producing OXA-232 assessed as meropenem MIC at 4 ug/ml by broth microdilution method; assay type: functional; settings: dose 4 µg/ml
# [30] = tested on: Acinetobacter baumannii; assay: Synergistic antibacterial activity against Acinetobacter baumannii PR319 producing OXA-23/24/40 assessed as meropenem MIC at 4 ug/ml by broth microdilution method; assay type: functional; settings: dose 4 µg/ml
# [31] = tested on: Acinetobacter baumannii; assay: Synergistic antibacterial activity against Acinetobacter baumannii PR420 producing OXA-23/24/40 assessed as meropenem MIC at 4 ug/ml by broth microdilution method; assay type: functional; settings: dose 4 µg/ml
# [32] = tested on: Acinetobacter baumannii; assay: Synergistic antibacterial activity against Acinetobacter baumannii PR476 producing OXA-24/40 assessed as meropenem MIC at 4 ug/ml by broth microdilution method; assay type: functional; settings: dose 4 µg/ml
# [33] = tested on: Klebsiella pneumoniae; assay: Synergistic antibacterial activity against Klebsiella pneumoniae 1315/2198 producing KPC-3 assessed as meropenem MIC at 8 ug/ml by broth microdilution method; assay type: functional; settings: dose 8 µg/ml; summary of the method: as §1
# [34] = tested on: Klebsiella pneumoniae; assay: Synergistic antibacterial activity against Klebsiella pneumoniae 761/1723 producing KPC-3 assessed as meropenem MIC at 8 ug/ml by broth microdilution method; assay type: functional; settings: dose 8 µg/ml
# [35] = tested on: Klebsiella pneumoniae; assay: Synergistic antibacterial activity against Klebsiella pneumoniae CAV 1636 producing OXA-181 assessed as meropenem MIC at 8 ug/ml by broth microdilution method; assay type: functional; settings: dose 8 µg/ml
# [36] = tested on: Pseudomonas aeruginosa; assay: Synergistic antibacterial activity against Pseudomonas aeruginosa 795 assessed as meropenem MIC at 8 ug/ml by broth microdilution method; assay type: functional; settings: dose 8 µg/ml
# [37] = tested on: Acinetobacter baumannii; assay: Synergistic antibacterial activity against Acinetobacter baumannii PR323 producing OXA-24/40 assessed as meropenem MIC at 8 ug/ml by broth microdilution method; assay type: functional; settings: dose 8 µg/ml
# [38] = tested on: Acinetobacter baumannii; assay: Synergistic antibacterial activity against Acinetobacter baumannii PR381 producing OXA-24/40 assessed as meropenem MIC at 8 ug/ml by broth microdilution method; assay type: functional; settings: dose 8 µg/ml
# [39] = Inhibition of bacteria ADC-7 assessed as apparent inhibition constant using nitrocefin as substrate
SMILES,T1/2 [2] [min],MIC [4] [µg/mL],MIC [5] [µg/mL],MIC [6] [µg/mL],MIC [7] [µg/mL],MIC [8] [µg/mL],MIC [9] [µg/mL],MIC [10] [µg/mL],MIC [11] [µg/mL],MIC [12] [µg/mL],MIC [21] [µg/mL],MIC [22] [µg/mL],MIC [23] [µg/mL],MIC [24] [µg/mL],MIC [25] [µg/mL],MIC [26] [µg/mL],MIC [27] [µg/mL],MIC [28] [µg/mL],MIC [29] [µg/mL],MIC [30] [µg/mL],also measured
N#C[C@@H]1CC[C@@H]2CN1C(=O)N2OS(=O)(=O)[O-].[Na+],26,≤ 0.12,≤ 0.12,≤ 0.12,0.25,> 16,8,16,2,2,≤ 0.12,≤ 0.12,≤ 0.12,0.5,≤ 0.12,≤ 0.12,≤ 0.12,≤ 0.12,0.25,16,K [1]: 2.4 10^5/M/s; MIC [3]: > 16 µg/mL; MIC [13]: ≤ 0.12 µg/mL; MIC [14]: ≤ 0.12 µg/mL; MIC [15]: 0.5 µg/mL; MIC [16]: 8 µg/mL; MIC [17]: > 16 µg/mL; MIC [18]: 8 µg/mL; MIC [19]: 8 µg/mL; MIC [20]: 2 µg/mL; MIC [31]: 16 µg/mL; MIC [32]: 0.25 µg/mL; MIC [33]: ≤ 0.12 µg/mL; MIC [34]: ≤ 0.12 µg/mL; MIC [35]: ≤ 0.12 µg/mL; MIC [36]: 16 µg/mL; MIC [37]: 16 µg/mL; MIC [38]: > 16 µg/mL
O=C(NNC(=O)[C@@H]1CC[C@@H]2CN1C(=O)N2OS(=O)(=O)O)[C@@H]1CCNC1,33,≤ 0.12,≤ 0.12,≤ 0.12,≤ 0.12,0.5,8,> 16,4,1,≤ 0.12,≤ 0.12,≤ 0.12,≤ 0.12,≤ 0.12,≤ 0.12,≤ 0.12,≤ 0.12,≤ 0.12,> 16,Ki [39]: 3.7 µM; MIC [13]: ≤ 0.12 µg/mL; MIC [14]: ≤ 0.12 µg/mL; MIC [15]: ≤ 0.12 µg/mL; MIC [16]: ≤ 0.12 µg/mL; MIC [17]: > 16 µg/mL; MIC [18]: 16 µg/mL; MIC [19]: 16 µg/mL; MIC [20]: 2 µg/mL; MIC [31]: > 16 µg/mL; MIC [32]: 0.25 µg/mL; MIC [33]: ≤ 0.12 µg/mL; MIC [34]: ≤ 0.12 µg/mL; MIC [35]: ≤ 0.12 µg/mL; MIC [36]: ≤ 0.12 µg/mL; MIC [37]: > 16 µg/mL; MIC [38]: > 16 µg/mL
NC(=O)[C@@H]1CC[C@@H]2CN1C(=O)N2OS(=O)(=O)[O-].[Na+] [AVIBACTAM SODIUM],82,≤ 0.12,≤ 0.12,≤ 0.12,≤ 0.12,> 16,> 16,16,16,2,≤ 0.12,≤ 0.12,≤ 0.12,≤ 0.12,≤ 0.12,≤ 0.12,≤ 0.12,≤ 0.12,0.5,> 16,K [1]: 1.3 10^4/M/s; Ki [39]: 19 µM; MIC [3]: > 16 µg/mL; MIC [31]: > 16 µg/mL; MIC [32]: 0.25 µg/mL
O.O=C(NC1CCNCC1)[C@@H]1CC[C@@H]2CN1C(=O)N2OS(=O)(=O)O [RELEBACTAM],46,≤ 0.12,0.25,≤ 0.12,0.25,> 16,16,> 16,16,2,≤ 0.12,≤ 0.12,0.25,0.5,≤ 0.12,≤ 0.12,≤ 0.12,≤ 0.12,> 16,> 16,K [1]: 2.8 10^4/M/s; MIC [3]: > 16 µg/mL; MIC [31]: > 16 µg/mL; MIC [32]: 0.25 µg/mL
O=C(NNC(=O)[C@@H]1CC[C@@H]2CN1C(=O)N2OS(=O)(=O)O)[C@@H]1CCCNC1 [ZIDEBACTAM],29,≤ 0.12,≤ 0.12,≤ 0.12,≤ 0.12,16,8,16,4,1,≤ 0.12,≤ 0.12,≤ 0.12,≤ 0.12,≤ 0.12,≤ 0.12,≤ 0.12,≤ 0.12,≤ 0.12,> 16,Ki [39]: 2.3 µM; MIC [13]: ≤ 0.12 µg/mL; MIC [14]: ≤ 0.12 µg/mL; MIC [15]: ≤ 0.12 µg/mL; MIC [16]: 0.5 µg/mL; MIC [17]: > 16 µg/mL; MIC [18]: 16 µg/mL; MIC [19]: 16 µg/mL; MIC [20]: 2 µg/mL; MIC [31]: > 16 µg/mL; MIC [32]: 0.25 µg/mL; MIC [33]: ≤ 0.12 µg/mL; MIC [34]: ≤ 0.12 µg/mL; MIC [35]: ≤ 0.12 µg/mL; MIC [36]: 4 µg/mL; MIC [37]: > 16 µg/mL; MIC [38]: > 16 µg/mL
